According to PMC2225614 (The Journal of General Physiology, 2001):

Assays:
rod CNG channels = conditions: ref Molokanova et al. 1999a; cited from earlier work
[1] = target: T1, α-subunit of the bovine retinal rod CNG channel (RETα) (Bos taurus, UniProt Q00194); assay type: biochemical; conditions: 10 μM Ni^2+; subsaturating cGMP (25 μM); steady state
T1 sequence (Q00194 1-690): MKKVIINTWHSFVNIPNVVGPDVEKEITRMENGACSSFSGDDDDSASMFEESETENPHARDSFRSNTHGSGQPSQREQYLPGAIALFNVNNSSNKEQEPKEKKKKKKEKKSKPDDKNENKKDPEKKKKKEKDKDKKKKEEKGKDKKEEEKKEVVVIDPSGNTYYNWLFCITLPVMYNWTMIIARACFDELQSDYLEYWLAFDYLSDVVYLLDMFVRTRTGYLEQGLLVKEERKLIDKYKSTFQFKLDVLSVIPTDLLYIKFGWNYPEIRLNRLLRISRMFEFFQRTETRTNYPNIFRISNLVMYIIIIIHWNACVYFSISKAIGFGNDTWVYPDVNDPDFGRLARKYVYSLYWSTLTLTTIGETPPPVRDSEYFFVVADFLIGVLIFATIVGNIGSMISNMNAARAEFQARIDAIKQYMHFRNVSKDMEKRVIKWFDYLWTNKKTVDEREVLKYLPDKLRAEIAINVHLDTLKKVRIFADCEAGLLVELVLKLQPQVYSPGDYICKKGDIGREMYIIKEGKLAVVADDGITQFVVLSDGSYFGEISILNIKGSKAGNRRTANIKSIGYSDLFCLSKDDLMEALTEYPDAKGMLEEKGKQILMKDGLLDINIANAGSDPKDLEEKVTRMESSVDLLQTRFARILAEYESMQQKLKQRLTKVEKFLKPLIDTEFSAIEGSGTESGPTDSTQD
Method in brief: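 RETα was expressed in oocytes from 50 nl of 50 ng/μl RNA. Inside-out patches were held at −75 mV in symmetrical NaCl/EGTA/EDTA/HEPES, pH 7.5, with solution exchange within 50 ms. Current was normalized to Imax: residual current after 1 min preexposure then 2 mM cGMP, or steady-state current with compound added during 2 mM cGMP. Ki and Hill coefficient came from a modified Hill fit; τa from single-exponential fits; mean ± SEM.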

Compound	effect on genistein's action on CNG channels (rod CNG channels)	effect of Ni^2+ on genistein inhibition [1]
O=CN/C=C/c1cc(O)ccc1O [erbstatin]	noncompetitively prevents genistein's effect on the channels	–
Nc1ncnc2c1ncn2[C@@H]1O[C@H](COP(=O)(O)OP(=O)(O)NP(=O)(O)O)[C@@H](O)[C@H]1O [AMP-PNP]	competitive inhibitor of genistein's action on CNG channels	–
[Ni+2] [Ni^2+]	–	only reduces genistein inhibition
